Compound activity from PubChem.
Only some compounds are listed: those with a hit (about 2.2% of all), similar ones and a draw of the others.
FGF22 binding: shifts melting point of recombinant human FGF22. Q9HCT0. recombinant FGF22 thermal shift, SYPRO orange fluorescence; percent of sucrose octasulfate shift, DMSO zero. activity (Tm shift, normalised), % at 9.99 µM. 340,000 tested, 1.5% active. AID 651658;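 active = mean Tm shift, scaled 0 neutral to 100 positive control, at about 1.3% or above, every replicate too, limit read from the data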
Target sequence (Q9HCT0 whole entry, looked up): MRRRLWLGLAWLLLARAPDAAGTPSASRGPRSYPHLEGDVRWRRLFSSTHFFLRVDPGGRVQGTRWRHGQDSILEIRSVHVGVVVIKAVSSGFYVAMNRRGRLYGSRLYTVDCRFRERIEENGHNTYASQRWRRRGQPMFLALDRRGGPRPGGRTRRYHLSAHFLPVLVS
NR2E3 ag-1: agonists of human NR2E3 nuclear receptor | Q9Y5X4 | CHO-S Gal4-NCOR/VP16-NR2E3 two-hybrid, luciferase | inhibition of corepressor binding, % at 3.98 µM | 360,000 tested, 0.35% active | AID 602229;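 active = inhibition above the mean of all tested compounds plus 3 SD, cut at about 70% in these data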;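 note: 0% = DMSO with NR2E3 transfected cells and 100% = cells lacking NR2E3 construct; higher means lower luciferase signal from less NR2E3 corepressor binding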
Target sequence (Q9Y5X4 whole entry, looked up, the tested form may be a part): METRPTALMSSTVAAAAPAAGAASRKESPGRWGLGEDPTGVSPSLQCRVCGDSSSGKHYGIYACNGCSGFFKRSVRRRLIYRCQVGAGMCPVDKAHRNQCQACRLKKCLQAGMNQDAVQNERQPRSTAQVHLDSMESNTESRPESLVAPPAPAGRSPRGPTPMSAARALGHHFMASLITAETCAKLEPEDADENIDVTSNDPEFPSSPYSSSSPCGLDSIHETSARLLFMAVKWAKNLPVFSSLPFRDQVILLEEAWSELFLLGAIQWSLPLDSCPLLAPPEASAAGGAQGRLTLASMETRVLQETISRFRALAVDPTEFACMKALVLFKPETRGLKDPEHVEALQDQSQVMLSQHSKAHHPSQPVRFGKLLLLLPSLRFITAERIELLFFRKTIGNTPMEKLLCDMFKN
miR122 inh: inhibitors of miR-122 in Huh7 cells | Huh7 miR-122 Renilla luciferase sensor, 48 h; neutral wells = 0, positive control = 100 | 340,000 tested, 0.3% active | activation (reporter increase), % at 12.5 µM;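 active = mean replicate activation score at least 90 and every replicate individually at or above 90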;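 note: higher luciferase means less miR-122 activity so hits act as miR-122 inhibitors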
Jurkat NFkB inh: lowers PMA/ionomycin-induced NF-kB signal in Jurkat cells | 330,000 tested, 0.53% active | AID 435003 | PMA/ionomycin-induced NF-kB luciferase reporter, luminescence | inhibition, % at 4 µM; in the data active = inhibition above about 50%
NR2E3 ag-2: NR2E3 (human) agonism. Q9Y5X4. GST-NR2E3/biotin-RetCOR TR-FRET, 1536-well. inhibition of corepressor binding, % at 4.78 µM. 320,000 tested, 0.12% active. AID 2300;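 active = percent inhibition above the cutoff of mean plus 3 SD of all tested compounds, set per screening campaign, cut at about 20% in these data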;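 note: 0% = DMSO wells and 100% = biotin wells as full block of FRET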
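System: GST-tagged NR2E3 plus biotinylated RetCOR corepressor; Buffer or medium: pH 7.5 Tris-based buffer; Probe or stimulus: RetCOR corepressor, biotinylated, 7 nM; Doses: compound at 4.8 µM, single dose; Schedule: 5 h incubation at 4 °C; Technique: time-resolved FRET; Evaluation: percent inhibition of TR-FRET ratio; Replication: one well per compound, singlicate testing.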
697 NFkB inh: inhibitors of the PMA/ionomycin-induced NF-kB reporter in 697 B cells | 697 B-cell NF-kB luciferase reporter, 16 h | inhibition, % at 4 µM | 330,000 tested, 0.33% active; in the data active = inhibition above about 35%
Jurkat NFkB conf: lowers PMA/ionomycin-induced NF-kB signal in Jurkat cells; inhibition, % at 4 µM; AID 435020; 2,700 tested, 27% active; Jurkat NF-kB luciferase, 16 h; shares compounds with Jurkat NFkB inh;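 active = inhibition reaching about 45% at 4 µM in either replicate, limit read from the data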;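 note: plate controls were PMA/ionomycin stimulated DMSO wells for no effect and unstimulated DMSO wells for full effect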
* = called active by the depositor; . = no result shown; [ ] = remark or other dose.

SMILES | FGF22 binding | NR2E3 ag-1 | miR122 inh | Jurkat NFkB inh | NR2E3 ag-2 | 697 NFkB inh | Jurkat NFkB conf
CCCOc1ccc(/C=N/NC(=S)Nc2ccccc2[N+](=O)[O-])c(O)c1 | . | . | . | . | 0 | . | .
O=C1c2cccc3cc([N+](=O)[O-])cc(c23)C(=O)N1CCN1CCCC1 | 0 | -45 | . | 86* | . | -168 | 57*
COc1cccc2sc(Nc3nnc(-c4ccccc4Cl)o3)nc12 | 0 | 18 | 62 | 58* | 5 | -30 | 45
Cc1ccc(S(=O)(=O)N(C)C[C@H]2OCCCC[C@@H](C)Oc3ccc(NC(=O)Nc4ccc(F)cc4)cc3C(=O)N([C@H](C)CO)C[C@H]2C)cc1 | 0 | . | -9[16.7 µM] | . | . | . | .
Cc1cc2c(OCC(O)CNC(C)(C)C)cccc2[nH]1 (stereo not given) | . | -31 | -5 | 6 | 4 | 21 | .
Cc1cc(C)n(-c2nc3c(c(=O)[nH]c(=O)n3C)n2CC(O)COc2ccc(Cl)cc2Cl)n1 (stereo not given) | . | 13 | . | 51* | 2 | -31 | 46
CCCc1cc(C(=O)Nc2ccc(CC)cc2)no1 | 0 | -62 | 0 | -177 | 3 | -136 | -91
COc1ccc(NC(=O)Nc2nc3ccccc3s2)cc1 | 0 | -114 | . | -96 | 5 | -123 | .
CCOC(=O)c1[nH]c(C)c(C(=O)Nc2ccccc2C)c1C | 0 | -69 | 138* | 53* | 1 | -60 | 39
Cc1cc(-c2ccc(S(=O)(=O)N(C)c3ccc(C)c(C)c3)s2)on1 | 0 | -4 | . | 57* | 0 | -56 | 40
COc1ccc(C2=NOC(COc3ccc4c(C)cc(=O)oc4c3)C2)c(OC)c1 (stereo not given) | 0 | -38 | 9 | 51* | -1 | -10 | 35
Cc1ccc(C2=Nc3ccccc3N=C(c3ccco3)C2)c(O)c1 | . | -32 | -1 | -57 | 1 | -66 | .
Cc1ccc(C(=O)c2cc([N+](=O)[O-])ccc2N2CCCCC2)c(C)c1 | 0 | 23 | . | 66* | -5 | -131 | 55*
C[C@H]1CN([C@@H](C)CO)S(=O)(=O)c2ccc(-c3ccccc3)cc2O[C@@H]1CN(C)S(=O)(=O)c1ccccc1F | 0 | . | 8[16.7 µM] | . | . | . | .
COc1ccc(C)cc1S(=O)(=O)Nc1cccc(C)c1 | 0 | 23 | . | -14 | 1 | -4 | .
CCOc1ccc(NC(=O)c2cc3c(C)nc4ccccc4c3o2)cc1 | 0 | 1 | . | 60* | 4 | -69 | 41
COc1ccc(/C=c2/sc3n(c2=O)C(c2ccccc2OC)C2=C(N=3)c3ccccc3CC2)cc1O (stereo not given) | . | -13 | 79 | 70* | -2 | -15 | 51*
CC(C)[Si](C#CCCCC#N)(O[C@H](c1ccccc1)c1cn(Cc2cccc(Cl)c2)nn1)C(C)C | 0 | . | . | . | . | . | .
O=C(CCSc1ccccc1)NCCSCc1ccccc1 | 0 | -5 | . | -8 | 0 | 12 | .
C=CCSc1nnc(-c2ccc(Cl)cc2Cl)o1 | . | -81 | -4 | -150 | 2 | -125 | -103
Cc1ccc(-n2nc(C)c(NC(=O)CCl)c2C)cc1C | . | -9 | 8 | 64* | 3 | 13 | 21
COc1cc(SC)ccc1C(=O)Nc1ccc(C)cc1 | 0 | -146 | . | -171 | 0 | -194 | -112
Cn1ccnc1SCC(=O)c1ccc(F)cc1 | 0 | -62 | 0 | -19 | 0 | -36 | .
COc1cc(C2=NOC(C(=O)NCc3cccs3)C2)cc(OC)c1OC (stereo not given) | . | -136 | 1 | 50* | 0 | -67 | 36
Cc1noc(C)c1NC(=O)Nc1cccc2c1O[C@H](CN(C)S(=O)(=O)c1cn(C)cn1)[C@@H](C)CN([C@@H](C)CO)C2=O | 0 | . | -1[16.7 µM] | . | . | . | .
SMILES | FGF22 binding | NR2E3 ag-1 | miR122 inh | Jurkat NFkB inh | NR2E3 ag-2 | 697 NFkB inh | Jurkat NFkB conf
COCC#Cc1cnc2c(c1)C(=O)N([C@H](C)CO)C[C@H](C)[C@H](CN(C)C(=O)C1CCC1)O2 | 0 | . | 23[16.7 µM] | . | . | . | .
CCCNC(=O)Nc1ccc2c(c1)OC[C@@H](C)N(C(C)=O)C[C@H](C)[C@H](OC)CN(C)C2=O | 0 | . | . | . | . | . | .
CCN(Cc1ccccc1)c1ccc(/C=N/N=C(N)N)cc1 | 0 | 7 | -23 | 61* | 2 | -37 | 13
Cc1ccc(S(=O)(=O)N(C)C[C@@H]2OCCCC[C@@H](C)Oc3ccc(NC(=O)Nc4cccc5ccccc45)cc3C(=O)N([C@@H](C)CO)C[C@H]2C)cc1 | 0 | . | -9[16.7 µM] | . | . | . | .
CCCNC(=O)N1CC2(C1)[C@H](c1ccccc1)[C@@H](CO)N2CC1CCCC1 | 0 | . | . | . | . | . | .
CC=Cc1ccc2n(c1=O)C[C@@H]1[C@@H](CO)[C@H](C(=O)NCc3ccccc3F)N[C@H]21 (mixture of isomers) | 0 | . | . | . | . | . | .
C[C@H]1CCCCO[C@H](CN(C)Cc2ccc(Cl)c(Cl)c2)[C@@H](C)CN([C@@H](C)CO)C(=O)c2cc(NC(=O)c3ccccc3)ccc2O1 | 0 | . | -11[16.7 µM] | . | . | . | .
O=C(Cc1cccc2ccccc12)NCC(=O)N1CCN(CC(=O)Nc2ccc(F)cc2)CC1 | 0 | 27 | -11 | . | . | . | .
Cc1cc(NC(=O)COC(=O)c2ccc(S(=O)(=O)N3CCCc4ccccc43)cc2)no1 | . | -130 | 25 | 51* | -1 | -26 | 39
C[C@@H]1CN([C@H](C)CO)S(=O)(=O)c2ccc(-c3ccncc3)cc2O[C@H]1CN(C)Cc1ccncc1 | . | . | 3[16.7 µM] | . | . | . | .
O=C(C[C@H]1CC[C@@H](NC(=O)C2CCOCC2)[C@@H](CO)O1)Nc1nccs1 | 0 | . | . | . | . | . | .
COc1ccc(C(=O)Nc2ccc([N+](=O)[O-])cn2)c(OC)c1 | . | -125 | 1 | -167 | -4 | -223 | -95
COC(=O)c1cc(Cl)c(NC(=O)/C=C/c2ccc(OC)cc2)cc1OC | 0 | -32 | . | 51* | 1 | -43 | 20
Cc1ccc(COC(=O)c2cc([N+](=O)[O-])ccc2N2CCOCC2)cc1 | 0 | 38 | 35 | 63* | 3 | -6 | 52*
CCOC(=O)c1c2c(n(C)c1C)C(=O)C(=O)c1ccc(Br)cc1-2 | . | -24 | -10 | 52* | 4 | 3 | 33
O=C(Nc1ccc(-c2nc3ccccc3o2)cc1)C1CCCO1 (stereo not given) | . | -81 | -18 | -180 | -3 | -124 | -103
O=C(Nc1ccc(N2CCCC2)c(Cl)c1)c1ccco1 | . | -175 | . | -165 | -4 | -198 | -25
COC(=O)[C@]1(Cc2ccccc2)N[C@H](CN(C)C(C)=O)[C@@H]2C(=O)N(C)C(=O)[C@@H]21 | 1 | -30 | . | -3 | . | 6 | .
CC(C)Cc1ccc(C(C)C(N)=NCCc2ccccc2)cc1 (stereo not given) | 0 | 18 | 6 | 50* | . | -25 | 1
O=C(Cn1c(NCCO)nc2ccccc21)NCCc1ccccc1 | . | 2 | 5 | 2 | 2 | -10 | .
O=C(COC(=O)c1ccccn1)Nc1ccc2c(c1)OCO2 | . | -15 | . | 2 | 1 | 4 | .
Cc1c(C(=O)OCC2CCCO2)[nH]c2c1C(=O)CC(c1ccco1)C2 (stereo not given) | . | -132 | 10 | 55* | 0 | -12 | -3
O=C(c1ccccc1-c1ccccc1)N1CCN(c2ccccn2)CC1 | . | -61 | 58 | 69* | -1 | -21 | 41
